Laboratory results as given in ChEMBL document CHEMBL4014311, “Discovery of a Hepatitis C Virus NS5B Replicase Palm Site Allosteric Inhibitor (BMS-929075) Advanced to Phase 1 Clinical Studies” (J Med Chem, 2017).
Activity calls are given as the source filed them. The rule behind the calls is not given here.

Legend:
[1] = Half life in monkey liver microsomes; type: ADME, Macaca mulatta, microsome; settings: rhesus monkey
Hepatitis C virus [2] = assay: Ratio of EC50 for HCV genotype 1b infected in human HuH7 cells in presence of 40% human serum to EC50 for HCV genotype-1b infected in human HuH7 cells; type: functional, Hepacivirus hominis
[3] = Aqueous solubility of compound; type: physicochemical; settings: buffer
Canis familiaris = assay: Toxicity in dog up to 100 mg/kg, po administered as single dose measured up to 2 weeks; type: organism-based, Canis lupus familiaris; settings: in vivo, 336 h
[4] = Cmax in Sprague-Dawley rat at 6 mg/kg, po administered via gavage using docusate sodium/methocel/water formulation by LC/MS/MS analysis; type: ADME, organism-based; set-up: dose 6 mg/kg, route oral; settings: in vivo
Method in brief: (§1)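 Rats were fasted overnight and gavaged with a suspension of spray-dried dispersion (10% w/w drug loading in 0.02:0.5:99.48 docusate/methocel/water), n = 3 per group. Serial EDTA plasma was taken predose to 24 h and assayed by LC/MS/MS. Analysis was noncompartmental: Cmax observed, AUC by linear/log trapezoids, F from dose-normalized PO versus IV AUC.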

[5] = Protein binding in rat serum; type: ADME, cell-free; settings: read-out: PB (converted)
Cytochrome P450 3A4 = Cytochrome P450 3A4 (Homo sapiens, UniProt P08684); assay: Inhibition of microsomal CYP3A4 (unknown origin); type: ADME
Sequence of Cytochrome P450 3A4 (P08684 whole entry): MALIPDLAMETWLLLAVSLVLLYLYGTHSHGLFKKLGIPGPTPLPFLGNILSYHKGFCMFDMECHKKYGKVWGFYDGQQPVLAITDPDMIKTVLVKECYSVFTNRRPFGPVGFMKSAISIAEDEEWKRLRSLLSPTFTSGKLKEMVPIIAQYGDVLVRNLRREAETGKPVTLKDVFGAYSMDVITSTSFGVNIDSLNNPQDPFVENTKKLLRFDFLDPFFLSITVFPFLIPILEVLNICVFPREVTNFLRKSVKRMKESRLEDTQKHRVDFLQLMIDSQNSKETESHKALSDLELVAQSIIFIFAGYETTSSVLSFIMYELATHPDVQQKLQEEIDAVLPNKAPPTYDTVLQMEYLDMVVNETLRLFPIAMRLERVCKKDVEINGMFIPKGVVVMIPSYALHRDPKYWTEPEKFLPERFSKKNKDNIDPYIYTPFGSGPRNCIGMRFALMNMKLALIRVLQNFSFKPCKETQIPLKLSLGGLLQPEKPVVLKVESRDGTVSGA

Hepatitis C virus [6] = assay: Ratio of EC50 for HCV genotype 1a infected in human HuH7 cells in presence of 40% human serum to EC50 for HCV genotype 1a infected in human HuH7 cells; type: functional, Hepacivirus hominis, subtype 1a
Hepatitis C virus [7] = assay: Antiviral activity against HCV genotype 3a infected in human HuH7 cells after 3 days by luciferase reporter assay; type: functional, cell-based, Hepacivirus hominis; settings: Huh-7, 72 h
[8] = Cytotoxicity against human HepG2 cells; type: cell-based
[9] = Inhibition of HCV genotype 1b NS5B replicase C316N mutant infected in human HuH7 cells assessed as reduction of viral replication after 3 days by luciferase reporter assay; type: cell-based, Hepatitis C virus subtype 1b; settings: Hepatitis C virus, Huh-7, 72 h
Hepatitis C virus [10] = assay: Antiviral activity against HCV genotype 4a infected in human HuH7 cells after 3 days by luciferase reporter assay; type: functional, cell-based, Hepacivirus hominis; settings: Huh-7, 72 h
[11] = Ratio of plasma concentration in human at 25 mg/day administered as single dose to EC50 for HCV genotype 1b NS5B C316N mutant infected in human HuH7 cells
Method in brief: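 Randomized, double-blind, placebo-controlled Phase I single ascending dose study in healthy volunteers. Single oral dose of an amorphous solid dispersion formulation with 30% drug loading, at doses up to 400 mg. Human plasma exposure was measured and set against the replicon EC50.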

[12] = Ratio of drug uptake in Sprague-Dawley rat liver to plasma at 6 mg/kg, po administered via gavage after 24 hrs by LC/MS/MS analysis; type: ADME, organism-based
Method in brief: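 Rats fasted overnight, then dosed by gavage at 6 mg/kg in 90:10 PEG-400/ethanol (v/v). Plasma sampled serially from cannula into EDTA tubes predose and at 15, 30, 45, 60 min and 2, 4, 6, 8, 24 h; n = 3. Livers removed at 6 h (satellite animals) and 24 h, homogenized in 80% acetonitrile/HBSS, assayed by LC/MS/MS. Tmax taken directly from observed data.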

[13] = target: Voltage-dependent L-type calcium channel subunit alpha-1C (Homo sapiens, UniProt Q13936); assay: Inhibition of Cav1.2 (unknown origin)
Sequence of Voltage-dependent L-type calcium channel subunit alpha-1C (Q13936 whole entry): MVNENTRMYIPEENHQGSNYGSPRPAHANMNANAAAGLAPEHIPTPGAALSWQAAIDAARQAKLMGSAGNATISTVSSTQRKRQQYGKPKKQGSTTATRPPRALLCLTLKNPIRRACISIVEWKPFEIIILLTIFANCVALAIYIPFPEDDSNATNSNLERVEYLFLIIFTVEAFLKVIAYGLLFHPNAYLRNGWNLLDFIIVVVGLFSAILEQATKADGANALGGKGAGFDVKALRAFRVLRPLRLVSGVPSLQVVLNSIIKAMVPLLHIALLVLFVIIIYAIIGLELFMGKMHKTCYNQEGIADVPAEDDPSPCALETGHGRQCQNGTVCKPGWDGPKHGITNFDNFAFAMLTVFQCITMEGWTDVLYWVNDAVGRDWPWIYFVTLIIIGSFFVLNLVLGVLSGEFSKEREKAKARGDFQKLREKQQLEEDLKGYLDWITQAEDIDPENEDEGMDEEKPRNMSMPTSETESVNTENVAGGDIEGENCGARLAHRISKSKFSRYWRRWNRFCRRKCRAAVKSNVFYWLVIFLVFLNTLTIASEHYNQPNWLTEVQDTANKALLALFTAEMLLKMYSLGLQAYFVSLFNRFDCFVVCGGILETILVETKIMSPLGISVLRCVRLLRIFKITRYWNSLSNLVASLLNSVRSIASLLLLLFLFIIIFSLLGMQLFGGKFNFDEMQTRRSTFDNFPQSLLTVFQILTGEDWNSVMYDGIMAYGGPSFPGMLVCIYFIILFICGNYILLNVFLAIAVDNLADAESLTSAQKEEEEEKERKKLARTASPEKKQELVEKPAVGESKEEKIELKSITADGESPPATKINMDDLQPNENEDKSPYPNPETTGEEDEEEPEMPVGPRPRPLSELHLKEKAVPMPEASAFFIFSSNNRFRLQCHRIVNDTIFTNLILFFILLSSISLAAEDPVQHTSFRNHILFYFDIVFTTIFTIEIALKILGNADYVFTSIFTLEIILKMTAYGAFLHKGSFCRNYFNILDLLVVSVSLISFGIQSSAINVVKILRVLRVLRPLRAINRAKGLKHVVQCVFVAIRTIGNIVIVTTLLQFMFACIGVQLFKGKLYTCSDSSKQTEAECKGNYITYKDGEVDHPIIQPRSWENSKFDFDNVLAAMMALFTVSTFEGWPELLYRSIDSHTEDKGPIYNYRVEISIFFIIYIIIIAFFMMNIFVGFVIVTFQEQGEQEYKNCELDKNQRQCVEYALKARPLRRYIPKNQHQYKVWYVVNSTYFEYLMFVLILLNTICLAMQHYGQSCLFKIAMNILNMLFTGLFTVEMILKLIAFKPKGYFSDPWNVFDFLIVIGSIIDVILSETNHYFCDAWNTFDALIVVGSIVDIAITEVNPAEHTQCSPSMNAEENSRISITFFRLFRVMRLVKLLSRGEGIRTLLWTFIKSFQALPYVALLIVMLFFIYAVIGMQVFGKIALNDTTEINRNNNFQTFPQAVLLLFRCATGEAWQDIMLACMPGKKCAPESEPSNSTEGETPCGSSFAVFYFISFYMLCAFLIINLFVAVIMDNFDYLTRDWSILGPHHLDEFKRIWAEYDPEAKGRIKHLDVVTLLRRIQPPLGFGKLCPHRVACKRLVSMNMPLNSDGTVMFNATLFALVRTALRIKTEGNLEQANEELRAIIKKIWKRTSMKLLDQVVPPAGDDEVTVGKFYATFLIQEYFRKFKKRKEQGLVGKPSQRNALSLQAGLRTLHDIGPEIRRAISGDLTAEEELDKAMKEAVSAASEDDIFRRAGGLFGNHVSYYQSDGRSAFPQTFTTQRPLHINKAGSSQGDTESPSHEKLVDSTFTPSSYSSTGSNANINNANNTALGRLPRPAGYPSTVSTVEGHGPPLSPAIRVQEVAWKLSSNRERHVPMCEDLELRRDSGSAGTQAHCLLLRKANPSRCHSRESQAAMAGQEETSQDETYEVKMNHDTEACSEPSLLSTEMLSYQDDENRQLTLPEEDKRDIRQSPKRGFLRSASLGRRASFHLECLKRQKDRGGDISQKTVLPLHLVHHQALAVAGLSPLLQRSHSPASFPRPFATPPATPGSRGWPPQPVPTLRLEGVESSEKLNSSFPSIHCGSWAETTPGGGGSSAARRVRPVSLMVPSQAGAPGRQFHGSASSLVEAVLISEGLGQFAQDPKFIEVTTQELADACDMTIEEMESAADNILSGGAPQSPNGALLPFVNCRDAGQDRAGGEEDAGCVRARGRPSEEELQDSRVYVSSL

[14] = Membrane permeability at pH 7.4 by PAMPA; type: physicochemical; settings: read-out: permeability
[15] = Oral bioavailability in Sprague-Dawley rat at 6 mg/kg using docusate sodium/methocel/water formulation by LC/MS/MS analysis; type: ADME, organism-based; settings: in vivo; method in brief: as §1
[16] = Cytotoxicity against human HuH7 cells after 3 days by CellTiter-Blue assay; type: cell-based, Huh-7
Hepatitis C virus [17] = assay: Antiviral activity against HCV genotype 1b infected in human HuH7 cells co-treated with daclatasvir/asunaprevir after 3 days by luciferase reporter assay; type: functional, cell-based; settings: Hepacivirus hominis
[18] = AUC in Sprague-Dawley rat at 6 mg/kg, po administered via gavage using docusate sodium/methocel/water formulation by LC/MS/MS analysis; type: ADME, organism-based; settings: in vivo; method in brief: as §1
[19] = target: T1, Nuclear receptor subfamily 1 group I member 2 (Homo sapiens, UniProt O75469); assay: Transactivation of PXR (unknown origin); type: ADME
T1 sequence (O75469 whole entry): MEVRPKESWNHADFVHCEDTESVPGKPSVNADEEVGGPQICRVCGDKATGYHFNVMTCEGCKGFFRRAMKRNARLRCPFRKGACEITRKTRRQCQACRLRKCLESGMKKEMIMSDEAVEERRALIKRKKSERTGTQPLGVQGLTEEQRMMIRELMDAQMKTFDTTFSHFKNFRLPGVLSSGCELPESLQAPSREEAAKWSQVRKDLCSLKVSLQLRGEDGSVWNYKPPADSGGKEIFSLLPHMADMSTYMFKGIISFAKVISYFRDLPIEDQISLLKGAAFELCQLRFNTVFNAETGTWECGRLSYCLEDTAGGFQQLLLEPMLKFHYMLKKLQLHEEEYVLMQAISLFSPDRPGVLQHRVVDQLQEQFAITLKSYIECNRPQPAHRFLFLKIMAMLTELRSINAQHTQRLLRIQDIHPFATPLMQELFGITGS

[20] = Clearance in Sprague-Dawley rat at 2 mg/kg, iv by LC/MS/MS analysis; type: ADME, organism-based; settings: in vivo
Method in brief: (§2)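 A 10 min constant-rate jugular vein infusion was given in 90:10 PEG-400/ethanol (v/v), n = 3 rats. Plasma was sampled predose and at 10, 15, 30, 45, 60 min and 2, 4, 6, 8, 24 h, then assayed by LC/MS/MS. Clearance and apparent terminal t1/2 were estimated by noncompartmental analysis.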

Hepatitis C virus [21] = assay: Antiviral activity against HCV genotype 6a infected in human HuH7 cells after 3 days by luciferase reporter assay; type: functional, cell-based, Hepacivirus hominis; settings: Huh-7, 72 h
[22] = Cytotoxicity against primary human hepatocytes; type: cell-based, Hepatocyte
[23] = Oral bioavailability in Sprague-Dawley rat at 6 mg/kg by LC/MS/MS analysis; type: ADME, organism-based; settings: in vivo
Method in brief: (§3)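 Rats were fasted overnight with free access to water, then dosed by gastric gavage with an […] solution in 90:10 PEG-400/ethanol (v/v), n = 3 per group. EDTA plasma was sampled predose and at 15, 30, 45, 60 min and 2, 4, 6, 8, 24 h, then assayed by LC/MS/MS. Parameters come from noncompartmental analysis: Cmax observed directly, AUC by linear/log trapezoidal summation, F as dose-normalized PO/IV AUC ratio.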

[24] = target: Sodium channel protein type 5 subunit alpha (Homo sapiens, UniProt Q14524); assay: Inhibition of Nav1.5 (unknown origin)
Rattus norvegicus = assay: Toxicity in rat up to 100 mg/kg, po administered as single dose measured up to 2 weeks; type: organism-based; settings: in vivo, 336 h
[25] = target: Voltage-gated inwardly rectifying potassium channel KCNH2 (Homo sapiens, UniProt Q12809); assay: Inhibition of human ERG by thallium flux assay
Sequence of Voltage-gated inwardly rectifying potassium channel KCNH2 (Q12809 whole entry): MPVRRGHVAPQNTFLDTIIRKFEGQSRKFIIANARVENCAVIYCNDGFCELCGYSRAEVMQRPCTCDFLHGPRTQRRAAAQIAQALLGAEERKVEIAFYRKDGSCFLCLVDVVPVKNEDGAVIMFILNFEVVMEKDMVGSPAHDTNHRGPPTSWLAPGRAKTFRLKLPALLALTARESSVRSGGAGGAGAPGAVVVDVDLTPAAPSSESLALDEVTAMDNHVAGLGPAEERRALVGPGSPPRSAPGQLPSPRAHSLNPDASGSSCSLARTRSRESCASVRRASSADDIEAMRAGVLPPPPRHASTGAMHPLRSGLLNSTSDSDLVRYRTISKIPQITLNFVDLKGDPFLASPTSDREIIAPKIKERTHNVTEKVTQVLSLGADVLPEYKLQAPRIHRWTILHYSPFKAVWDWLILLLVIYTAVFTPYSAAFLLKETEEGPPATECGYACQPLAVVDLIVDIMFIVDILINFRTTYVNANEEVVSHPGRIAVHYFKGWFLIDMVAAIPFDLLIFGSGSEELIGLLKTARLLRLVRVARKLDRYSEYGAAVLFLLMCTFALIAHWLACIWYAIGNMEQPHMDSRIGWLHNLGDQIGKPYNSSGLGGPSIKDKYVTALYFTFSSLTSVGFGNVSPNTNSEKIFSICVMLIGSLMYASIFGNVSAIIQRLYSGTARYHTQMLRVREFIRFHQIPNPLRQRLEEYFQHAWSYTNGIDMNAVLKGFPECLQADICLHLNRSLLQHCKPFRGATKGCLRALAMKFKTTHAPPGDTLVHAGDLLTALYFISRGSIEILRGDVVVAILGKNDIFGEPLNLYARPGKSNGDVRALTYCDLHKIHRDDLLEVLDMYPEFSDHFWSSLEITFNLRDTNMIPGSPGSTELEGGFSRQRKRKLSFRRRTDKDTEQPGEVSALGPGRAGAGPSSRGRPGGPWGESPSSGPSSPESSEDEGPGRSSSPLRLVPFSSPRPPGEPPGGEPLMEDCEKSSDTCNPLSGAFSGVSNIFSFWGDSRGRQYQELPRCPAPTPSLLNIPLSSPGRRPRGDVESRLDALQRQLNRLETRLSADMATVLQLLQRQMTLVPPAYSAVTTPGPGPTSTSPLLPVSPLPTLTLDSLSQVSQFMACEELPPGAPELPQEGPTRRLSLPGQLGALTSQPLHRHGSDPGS

[26] = Lipophilicity, log D of the compound at pH 6.5 by shake flask method; type: physicochemical; settings: buffer
[27] = Protein binding in dog serum; type: ADME, cell-free, Canis lupus familiaris; settings: read-out: PB (converted)
[28] = Cmax in Sprague-Dawley rat at 6 mg/kg, po administered via gavage by LC/MS/MS analysis; type: ADME, organism-based; set-up: dose 6 mg/kg, route oral; settings: in vivo; method in brief: as §3
[29] = Half life in Sprague-Dawley rat at 2 mg/kg,iv by LC/MS/MS analysis; type: ADME, organism-based; settings: Sprague-Dawley, in vivo; method in brief: as §2
Hepatitis C virus [30] = assay: Antiviral activity against HCV genotype 2a infected in human HuH7 cells after 3 days by luciferase reporter assay; type: functional, cell-based, Hepacivirus hominis; settings: Huh-7, 72 h

CNC(=O)c1c(-c2ccc(F)cc2)oc2ccc(-c3cc(C(=O)NC4(c5ncccn5)CC4)ccc3C)c(F)c12 [BMS-929075]
half-life [1]: > 2 h | Ratio EC50 (Hepatitis C virus [2]): 5.5 | solubility [3]: < 1 µg/mL | Activity (Canis familiaris): Non-Toxic | Cmax [4]: 14.7 µM | fraction unbound [5]: 0.003 | IC50 (Cytochrome P450 3A4): > 13000 nM | Ratio EC50 (Hepatitis C virus [6]): 5.5 | EC50 (Hepatitis C virus [7]): 22 nM | CC50 [8]: > 12500 nM | EC50 [9]: 18 nM | EC50 (Hepatitis C virus [10]): 3 nM | Ratio [11]: 10 | Kp at 24 h [12]: 1.6 | inhibition (INH) [13]: Not Active | Papp [14]: 97.2 ×10⁻⁶ cm/s | bioavailability [15]: > 100% | CC50 at 72 h [16]: 60000 nM | Activity (Hepatitis C virus [17]): Active | AUC [18]: 140 µM·h | EC50 [19]: > 50000 nM | clearance [20]: 1.7 mL/min/kg | EC50 (Hepatitis C virus [21]): 5 nM | CC50 [22]: > 50000 nM | bioavailability [23]: 48% | inhibition (INH) [24]: Not Active | Activity (Rattus norvegicus): Non-Toxic | IC50 [25]: 24000 nM | logD [26]: 5.09 | fraction unbound [27]: 0.019 | Cmax [28]: 7.5 µM | half-life [29]: 4.7 h | EC50 (Hepatitis C virus [30]): 481 nM
